Source: PubChem BioAssay (several laboratories)
CHOP UPR activ = activators of apoptotic arm of unfolded protein response (CHOP); actives 0.34% (n = 330,000); CHO-CHOP luciferase reporter, UPR activation, luminescence; percent of tunicamycin response over DMSO baseline; activation, % at 10 µM;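 active means at 10 µM dose, activation of 40% or more, normalized to positive control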;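 further: 100% = tunicamycin at 10 µg/mL and 0% = DMSO alone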
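System: CHO-CHOP luciferase reporter cell line; amount: 500 cells/well; buffer or medium: F12 medium containing 10% fetal bovine serum; incubation: 6 h compound exposure at 37 °C after overnight seeding; measured by: luciferase luminescence after 10 min with Steady-Glo reagent; evaluation: % reporter activation, DMSO baseline versus tunicamycin full activation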
UPR XBP1 act = activators of adaptive arm of unfolded protein response (XBP1); CHO-XBP1 luciferase reporter, IRE1-XBP1 UPR activation, luminescence; percent of tunicamycin response, DMSO as zero; activation, % at 20 µM; actives 0.33% (n = 330,000); AID 463104;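 active means versus positive control, 20 µM dose yields 30% or more activation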;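 further: 100% = tunicamycin at 10 µg/mL and 0% = DMSO only wells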
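Material: CHO-XBP1 cells stably carrying IRE1-XBP1-driven luciferase reporter / Amount: 1000 cells per well / Compound: 20 µM, 1% DMSO / Times: 6 h treatment, 37 °C / Detection: luciferase luminescence / Measure: % activation of reporter signal versus tunicamycin and DMSO controls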
Jurkat NFkB inh = inhibitors of the PMA/ionomycin-induced NF-kB reporter in Jurkat cells; PMA/ionomycin-induced NF-kB luciferase reporter, luminescence; inhibition, % at 4 µM; actives 0.53% (n = 330,000); in the data active means inhibition above about 50%
697 NFkB inh = lowers PMA/ionomycin-induced NF-kB signal in 697 B cells; 697 B-cell NF-kB luciferase reporter, 16 h; inhibition, % at 4 µM; actives 0.33% (n = 330,000); AID 435022; in the data active means inhibition above about 35%
CHOP inhibitor = blocks CHOP induction under ER stress; CHO-K1 CHOP-promoter luciferase, tunicamycin-induced, 15-18 h; inhibition, % at 10 µM; actives 3.8% (n = 220,000); AID 2732;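 active means compounds that reduced the stress-induced luciferase reporter signal by more than about 70% of percent inhibition, limit read from the data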;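 further: 0% = tunicamycin plus vehicle and 100% = wells without tunicamycin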
Jurkat NFkB conf = lowers PMA/ionomycin-induced NF-kB signal in Jurkat cells | shares compounds with Jurkat NFkB inh | Jurkat NF-kB luciferase, 16 h | inhibition, % at 4 µM | actives 27% (n = 2,700);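 active means inhibition reaching about 45% at 4 µM in either replicate, limit read from the data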;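 further: plate controls were PMA/ionomycin stimulated DMSO wells for no effect and unstimulated DMSO wells for full effect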
Active calls of the source: *; · = not tested or not shown. Only a selection was taken, and hits are over-represented in it overall.

SMILES	CHOP UPR activ	UPR XBP1 act	Jurkat NFkB inh	697 NFkB inh	CHOP inhibitor	Jurkat NFkB conf
CC(=O)N1CCC(C(=O)NC2CCCc3c2cnn3-c2cc(F)cc(F)c2)CC1 (configuration not stated)	2	-6	1	15	·	·
COc1ccc2c(c1OC)C(=O)OC2Nc1nc2ccccc2s1 (configuration not stated)	1	-1	-5	2	3	·
COc1ccccc1C1c2ccc3ccccc3c2Oc2ncn(CCN(C)C)c(=N)c21 (configuration not stated)	2	3	78*	7	·	13
O=C(OCc1nnc(-c2ccc([N+](=O)[O-])cc2)o1)C1CCN(C(=O)c2ccc(F)cc2)CC1	0	-1	-5	0	·	·
c1ccc(-c2cnc(-c3ccccn3)nn2)cc1	-1	-4	-114	-157	·	·
CC(=O)c1sc(N/N=C\c2ccc(Br)cc2)nc1C	5	6	-66	-92	24	·
O=C(NC1CCN(C(=O)c2ccccc2Br)CC1)c1ccccc1	0	-1	7	7	·	·
CC1CCN(C(=O)CSc2nc(N)c(NC(=O)c3ccccc3)c(=O)[nH]2)CC1	0	-3	6	-14	·	·
CNc1ccccc1C(C)(C)c1cc(-c2cc(C)cc(C)c2)no1	0	-1	3	12	40	·
Nc1nc(-c2ccccc2)cn1N	-4	0	4	-14	23	·
Cc1ccc(OCCC(=O)NNC(=O)c2cc(C)oc2C)cc1	-2	-2	0	-5	·	·
COc1ccc(C(=O)c2ccc(OC)c(N)c2)cc1N	4	5	53*	-56	·	33
O=c1cc(CN2CCN(c3ccccc3F)CC2)c2cc(O)c(-c3ccccc3)cc2o1	5	2	17	-6	-12	·
CN(C(=O)c1ccc2c(Cl)c3c(nc2c1)CCC3)c1ccccc1	8	5	-49	-52	8	·
O=C(NCCNc1ccnc2cc(Cl)ccc12)c1ccccc1F	4	-2	56*	-37	·	29
COc1ccccc1-c1cc(C(=O)Nc2cc(C)nn2-c2ccccc2)no1	0	1	61*	-50	·	32
Cc1ccc2oc(=O)n(Cc3ccc(F)cc3)c2c1	-1	-1	1	7	·	·
N#C/C(=C/c1ccc(N2CCOCC2)o1)c1ccc(Br)cc1	4	1	-6	-8	26	·
Cn1c(SCC(=O)NC2CCCC2)nnc1C(F)(F)F	3	-2	4	-26	·	·
O=C(NCc1nnc(SCC(=O)N2CCCC2)o1)c1cccc(C(F)(F)F)c1	0	-2	14	-25	·	·
O=C(O)CCC(NC(=O)c1ccccc1C(=O)O)C(=O)O (configuration not stated)	·	·	·	·	0	·
CCCCn1c(NCCC)nc2c1c(=O)[nH]c(=O)n2C	3	1	6	12	14	·
CC(C)(C)c1ccc(/C=C/C(=O)Nc2nncs2)cc1	6	2	-171	-11	-19	-113
COc1ccc(OC)c(COC(=O)c2cc([N+](=O)[O-])ccc2N2CCOCC2)c1	0	0	52*	-38	·	30
CCOc1ccccc1NC(=O)CN(c1ccc(OC)cc1)S(=O)(=O)c1c(C)noc1C	-1	9	65*	-44	·	44
SMILES	CHOP UPR activ	UPR XBP1 act	Jurkat NFkB inh	697 NFkB inh	CHOP inhibitor	Jurkat NFkB conf
NC(=O)CN1C(=O)NC2(CCOc3ccccc32)C1=O (configuration not stated)	0	3	-3	-7	·	·
Cc1cccc(N2CCN(C(=O)c3c(-c4ccccc4Cl)noc3C)CC2)c1C	0	1	67*	-5	·	51*
O=C(CS(=O)(=O)c1ccc(F)cc1)NCCS(=O)(=O)c1ccccc1	0	-5	3	13	·	·
Cc1ccc(NC(=O)C/C(N)=N/OC(=O)Nc2cccc(Cl)c2)cc1	1	0	-11	1	·	·
c1ccc(-c2cc(NCCN3CCCCC3)c3ccccc3n2)cc1	-3	-3	-18	2	·	·
CCOc1ccc(OCC)c(NC(=O)CN2CCN(c3cccc(C)c3)C(C)C2)c1 (configuration not stated)	1	1	58*	-20	30	19
NC(=O)c1nsc(C(=O)N(c2ccccc2)C(C(=O)NCc2ccc(F)cc2)c2ccc(O)cc2)c1N (configuration not stated)	2	-5	2	18	·	·
CCOC(=O)C1CCN(CC(O)COC(CC)c2ccccc2)CC1 (configuration not stated)	1	-1	9	1	·	·
CC(C)(C)OC(=O)[C@H](Cc1ccccc1)NC(=O)c1nc[nH]c1C(=O)NCC(=O)OCc1ccccc1	-1	-2	-16	-3	·	·
Cc1ccc(C)c(C(=O)CN2C(=O)NC3(CCC(C)CC3)C2=O)c1 (configuration not stated)	1	-1	64*	-68	24	8
C=C(C)CN(CC)C(=O)CCc1nnc(CCc2c[nH]c3ccccc23)o1	1	-2	13	12	24	·
CCOC(=O)c1[nH]c(C)c(C(=O)Nc2ccccc2F)c1C	2	-1	52*	-77	·	13
C[C@H](NC(=O)OCc1ccccc1)C(=O)NNC(=O)[C@H](Cc1ccccc1)NC(=O)OC(C)(C)C	2	-1	-5	-10	25	·
CCOC(=O)Oc1ccc2oc(C)c(C(=O)OCCOC)c2c1	2	1	-6	11	-24	·
Cc1c(CC(=O)O)c(=O)oc2c(C)c(OCc3ccc(F)cc3Cl)ccc12	0	-3	-1	-1	·	·
CCOC(=O)C(Cc1ccccc1)c1ccnc2nc(N)nn12 (configuration not stated)	2	0	4	9	3	·
CC(=O)c1cccc(NC(=S)NC(=O)c2ccc(Br)cc2)c1	5	2	91*	-109	-4	18
CCCc1nn2c(=O)cc(COc3ccc(NC(=O)c4ccco4)cc3)nc2s1	3	-6	7	-17	·	·
Cc1ccc(O)c(NC(=O)c2cc(-c3cccs3)on2)c1	9	4	88*	-45	·	17
Cc1ccc(C(=O)c2cc([N+](=O)[O-])ccc2N2CCOCC2)c(C)c1	0	9	55*	22	-3	50*
COc1cccc(-c2nn(-c3ccc(F)cc3)cc2C(=O)NCC2CCCO2)c1 (configuration not stated)	-1	1	0	-8	·	·
CCOC(=O)c1ccc(NC(=O)c2c(N)n(Cc3ccccc3)c(=O)[nH]c2=O)cc1	5	11	7	5	·	·
